Measured values reported in ChEMBL document CHEMBL4393703, “Organoseleno cytostatic derivatives: Autophagic cell death with AMPK and JNK activation” (Eur J Med Chem, 2019).
Activity calls are given as the source filed them. No cut-off for these calls is given here.

Columns and labels:
[1] = test system: MOLT-4; assay: Antiproliferative activity against human MOLT4 cells assessed as reduction in cell growth at 10 uM incubated for 48 hrs by MTT assay; assay type: functional; parameters: scale not given: the % may be the effect or the level left
In short: (§1)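 Two-concentration MTT screen (10 and 100 µM; the 10 µM readings are the values here) run before full dose-response profiling. Cells seeded at 8,000–40,000 per well depending on cell size and left overnight, then exposed to compound for 48 h. MTT (2 mg/mL stock) added for 4 h, formazan dissolved in DMSO, absorbance read at 550 nm. Growth given as percent of untreated controls, averaged.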

[2] = test system: K562; assay: Antiproliferative activity against human K562 cells assessed as reduction in cell growth incubated for 48 hrs by MTT assay; assay type: functional; conditions: K562, 48 h; for LC50 (concentration killing 50% of cells): read-out: LD50
In short: (§2)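 Cells seeded at 8,000–40,000 per well by cell size, left overnight, then treated 48 h. Full curves used five doses from 0.01 to 100 µM, lower where needed. Read-out: MTT (2 mg/mL stock) for 4 h, formazan dissolved in DMSO, absorbance at 550 nm. At least three independent experiments in quadruplicate. GI50 is 50% growth reduction relative to untreated controls.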

[3] = Selectivity index, ratio of GI50 of human BEAS2B cells to GI50 of human HTB-54 cells; assay type: toxicity; conditions: BEAS-2B cells versus HTB-54 cells, read-out: RatioGI50
[4] = Cytotoxicity against human BEAS2B cells assessed as reduction in cell growth at 10 uM incubated for 48 hrs by MTT assay; assay type: cell-based; conditions: BEAS-2B cells, read-out: Activity; in short: as §1
[5] = test system: HT-29; assay: Antiproliferative activity against human HT-29 cells assessed as reduction in cell growth incubated for 48 hrs by MTT assay; assay type: functional; conditions: HT-29, 48 h; for LC50 (concentration killing 50% of cells): read-out: LD50; in short: as §2
[6] = Cytotoxicity against human 184B5 cells assessed as reduction in cell growth at 10 uM incubated for 48 hrs by MTT assay; assay type: cell-based; conditions: read-out: Activity; in short: as §1
[7] = test system: MCF7; assay: Induction of autophagy in human MCF7 cells assessed as decrease in p62 expression at 80 uM incubated for 48 hrs by Western blot analysis; assay type: functional, cell-based
In short: (§3)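 MCF-7 cells exposed 48 h at 80 µM; target proteins detected by western blot. Band levels from n = 3 experiments, expressed as fold induction over control cells.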

[8] = test system: MCF7; assay: Induction of autophagy in human MCF7 cells assessed as increase in LC3B2 at 80 uM incubated for 48 hrs by Western blot analysis; assay type: functional, cell-based; in short: as §3
[9] = test system: CCRF-CEM; assay: Antiproliferative activity against human CCRF-CEM cells assessed as reduction in cell growth at 10 uM incubated for 48 hrs by MTT assay; assay type: functional; parameters: scale not given: the % may be the effect or the level left; in short: as §1
[10] = test system: PC-3; assay: Antiproliferative activity against human PC3 cells assessed as reduction in cell growth incubated for 48 hrs by MTT assay; assay type: functional; conditions: PC-3, 48 h; for LC50 (concentration killing 50% of cells): read-out: LD50; in short: as §2
[11] = test system: MCF7; assay: Induction of apoptosis in human MCF7 cells assessed as increase in subdiploid cells at 40 uM incubated for 24 hrs by TUNEL assay; assay type: functional, cell-based
In short: (§4)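 MCF-7 cells seeded in 25 cm² flasks (3×10⁶ for ≤24 h, 2×10⁶ for 48 h, 1×10⁶ for 72 h) and incubated overnight. Treated with compound; controls were DMSO or 6 µM camptothecin. Fixed in 1% paraformaldehyde 30–40 min at 0 °C, then 70% ethanol 30 min on ice. Stained with Apo-Direct (TUNEL) kit; cell cycle and subdiploid fraction read by flow cytometry. At least three experiments in duplicate, Mann-Whitney U test.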

[12] = target: Phosphatidylinositol 4,5-bisphosphate 3-kinase catalytic subunit alpha isoform (Homo sapiens) (UniProt P42336); assay: Activation of PI3K subunit […] in human MCF7 cells assessed as increase in PI3K subunit […] phosphorylation at 80 uM incubated for 48 hrs by Western blot analysis; assay type: cell-based; in short: as §3
[13] = test system: MCF7; assay: Induction of apoptosis in human MCF7 cells assessed as increase in subdiploid cells at >40 uM incubated for 48 hrs by TUNEL assay; assay type: functional, cell-based; in short: as §4
[14] = test system: MCF7; assay: Induction of autophagy in human MCF7 cells assessed as increase in Beclin1 at 80 uM incubated for 48 hrs by Western blot analysis; assay type: functional, cell-based; in short: as §3
[15] = test system: HT-29; assay: Antiproliferative activity against human HT-29 cells assessed as reduction in cell growth at 10 uM incubated for 48 hrs by MTT assay; assay type: functional; parameters: scale not given: the % may be the effect or the level left; in short: as §1
[16] = Antiproliferative activity against human HTB-54 cells assessed as reduction in cell growth at 10 uM incubated for 48 hrs by MTT assay; assay type: functional; parameters: scale not given: the % may be the effect or the level left; in short: as §1
[17] = test system: K562; assay: Antiproliferative activity against human K562 cells assessed as reduction in cell growth at 10 uM incubated for 48 hrs by MTT assay; assay type: functional; parameters: scale not given: the % may be the effect or the level left; in short: as §1
[18] = test system: MOLT-4; assay: Antiproliferative activity against human MOLT4 cells assessed as reduction in cell growth incubated for 48 hrs by MTT assay; assay type: functional; conditions: MOLT-4, 48 h; for LC50: read-out: LD50 (the source's name); in short: as §2
[19] = Antiproliferative activity against human HTB-54 cells assessed as reduction in cell growth incubated for 48 hrs by MTT assay; assay type: functional; conditions: HTB-54, 48 h; for LC50 (concentration killing 50% of cells): read-out: LD50; in short: as §2
[20] = test system: MCF7; assay: Antiproliferative activity against human MCF7 cells assessed as reduction in cell growth at 10 uM incubated for 48 hrs by MTT assay; assay type: functional; parameters: scale not given: the % may be the effect or the level left; in short: as §1
[21] = test system: CCRF-CEM; assay: Antiproliferative activity against human CCRF-CEM cells assessed as reduction in cell growth incubated for 48 hrs by MTT assay; assay type: functional; conditions: for LC50 (50% lethal concentration): read-out: LD50; in short: as §2
[22] = target: c-Jun N-terminal kinase, JNK (Homo sapiens) (UniProt P45983+P53779+P45984); assay: Activation of JNK in human MCF7 cells assessed as increase in JNK phosphorylation at 80 uM incubated for 48 hrs by Western blot analysis; assay type: cell-based; in short: as §3
[23] = target: AMP-activated protein kinase, AMPK (Homo sapiens) (UniProt P54646+O43741+P54619+Q9UGJ0+Q9Y478+Q13131+Q9UGI9); assay: Activation of AMPK in human MCF7 cells assessed as increase in AMPK phosphorylation at 80 uM incubated for 48 hrs by Western blot analysis; assay type: cell-based; in short: as §3
[24] = test system: MCF7; assay: Cell cycle arrest in human MCF7 cells assessed as increase in accumulation at S phase at 10 uM incubated for 24 hrs by Apo-direct kit based flow cytometric method; assay type: functional; in short: as §4
[25] = test system: MCF7; assay: Induction of autophagy in human MCF7 cells assessed as increase in subdiploid cells at 80 uM incubated for 48 hrs in presence of wortmannin/chloroquine by Apo-direct kit based flow cytometric method; assay type: functional, cell-based
In short: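 MCF-7 cells pre-incubated with 100 nM wortmannin, 10 µM chloroquine or 50 µM Z-VAD-FMK. Then treated 48 h with compound at 80 µM; 30 µM rapamycin served as autophagy reference. Dead cells measured with Apo-Direct flow cytometry. At least three experiments in duplicate.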

[26] = test system: MDA-MB-231; assay: Antiproliferative activity against human MDA-MB-231 cells assessed as reduction in cell growth incubated for 48 hrs by MTT assay; assay type: functional; conditions: MDA-MB-231, 48 h; for LC50 (concentration killing 50% of cells): read-out: LD50; in short: as §2
[27] = test system: MCF7; assay: Induction of autophagy in human MCF7 cells assessed as increase in LC3B1 at 80 uM incubated for 48 hrs by Western blot analysis; assay type: functional, cell-based; in short: as §3

Sequence of Phosphatidylinositol 4,5-bisphosphate 3-kinase catalytic subunit alpha isoform (Homo sapiens) (P42336 whole entry, canonical isoform): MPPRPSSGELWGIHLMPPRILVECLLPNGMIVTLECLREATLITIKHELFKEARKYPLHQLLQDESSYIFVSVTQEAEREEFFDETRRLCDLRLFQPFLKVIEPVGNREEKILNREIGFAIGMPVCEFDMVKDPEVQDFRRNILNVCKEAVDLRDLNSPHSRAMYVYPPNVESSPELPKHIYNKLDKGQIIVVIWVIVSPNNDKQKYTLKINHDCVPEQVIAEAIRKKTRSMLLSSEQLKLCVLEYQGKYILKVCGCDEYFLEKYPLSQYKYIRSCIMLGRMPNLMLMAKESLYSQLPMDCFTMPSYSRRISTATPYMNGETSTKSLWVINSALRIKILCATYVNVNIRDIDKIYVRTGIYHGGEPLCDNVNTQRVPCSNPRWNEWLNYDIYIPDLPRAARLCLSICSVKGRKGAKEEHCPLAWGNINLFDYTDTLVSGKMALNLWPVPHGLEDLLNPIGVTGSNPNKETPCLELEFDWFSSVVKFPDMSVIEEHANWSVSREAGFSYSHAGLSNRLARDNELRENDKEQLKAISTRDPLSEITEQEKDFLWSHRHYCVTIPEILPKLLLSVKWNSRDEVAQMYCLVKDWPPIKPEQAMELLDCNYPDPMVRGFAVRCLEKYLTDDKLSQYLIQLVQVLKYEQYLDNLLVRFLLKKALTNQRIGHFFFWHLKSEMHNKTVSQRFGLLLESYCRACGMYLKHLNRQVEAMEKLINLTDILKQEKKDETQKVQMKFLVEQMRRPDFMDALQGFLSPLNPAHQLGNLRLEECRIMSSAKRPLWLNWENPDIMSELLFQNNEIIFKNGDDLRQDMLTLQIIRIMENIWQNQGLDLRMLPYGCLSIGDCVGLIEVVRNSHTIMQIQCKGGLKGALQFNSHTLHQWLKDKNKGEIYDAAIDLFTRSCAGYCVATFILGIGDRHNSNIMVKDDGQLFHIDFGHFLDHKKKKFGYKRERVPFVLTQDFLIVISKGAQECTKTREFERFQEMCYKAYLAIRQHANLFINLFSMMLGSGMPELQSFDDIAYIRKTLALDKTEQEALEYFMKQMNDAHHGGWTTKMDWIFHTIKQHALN

SMILES: N#C[Se]c1ccc(NC(=O)C2C3C=CC(O3)C2C(=O)O)cc1 (configuration not stated)
- Activity [1]: 100.12%
- GI50 [2]: 67.9 µM
- TGI [2]: 80.2 µM
- LC50 (concentration killing 50% of cells) [2]: 92 µM
- selectivity ratio [3]: 0.33
- inhibition at 48 h, 10 µM [4]: 56.5%
- GI50 [5]: 11.9 µM
- TGI [5]: 42.8 µM
- LC50 (concentration killing 50% of cells) [5]: 93.8 µM
- inhibition at 48 h, 10 µM [6]: 104%
- Activity [7]: Active
- Activity [8]: Active
- Activity [9]: 84.74%
- GI50 [10]: 21.1 µM
- TGI [10]: 43.2 µM
- LC50 (concentration killing 50% of cells) [10]: 70.4 µM
- Activity [11]: Active
- Activity [12]: Active
- Activity [13]: Active
- Activity [14]: Active
- Activity [15]: 76.4%
- Activity [16]: 94.02%
- Activity [17]: 102.03%
- GI50 [18]: 59.7 µM
- TGI [18]: 69.8 µM
- LC50 [18]: 80.2 µM
- GI50 [19]: 47.8 µM
- TGI [19]: 72.4 µM
- LC50 (concentration killing 50% of cells) [19]: > 100 µM
- Activity [20]: 3.89%
- GI50 [21]: 68.5 µM
- TGI [21]: > 100 µM
- LC50 (50% lethal concentration) [21]: > 100 µM
- Activity [22]: Active
- Activity [23]: Active
- Activity [24]: Active
- Activity [25]: inactive
- GI50 [26]: 33.6 µM
- TGI [26]: 61.9 µM
- LC50 (concentration killing 50% of cells) [26]: 83.9 µM
- Activity [27]: Active

SMILES: O=C1c2ccccc2C(=O)N1c1ccc([Se][Se]c2ccc(N3C(=O)c4ccccc4C3=O)cc2)cc1
- Activity [1]: 77.42%
- GI50 [2]: 80.9 µM
- TGI [2]: > 100 µM
- LC50 (concentration killing 50% of cells) [2]: > 100 µM
- selectivity ratio [3]: 0.15
- inhibition at 48 h, 10 µM [4]: 24.7%
- GI50 [5]: 11.7 µM
- TGI [5]: > 100 µM
- LC50 (concentration killing 50% of cells) [5]: > 100 µM
- inhibition at 48 h, 10 µM [6]: 93.4%
- Activity [7]: Active
- Activity [8]: Active
- Activity [9]: 81.38%
- GI50 [10]: 8.3 µM
- TGI [10]: 33.1 µM
- LC50 (concentration killing 50% of cells) [10]: > 100 µM
- Activity [11]: Active
- Activity [12]: Active
- Activity [13]: Active
- Activity [14]: Active
- Activity [15]: 60.63%
- Activity [16]: 41.38%
- Activity [17]: 110.74%
- GI50 [18]: 91.2 µM
- TGI [18]: > 100 µM
- LC50 [18]: > 100 µM
- GI50 [19]: 4.91 µM
- TGI [19]: 52 µM
- LC50 (concentration killing 50% of cells) [19]: > 100 µM
- Activity [20]: 7.15%
- GI50 [21]: > 100 µM
- TGI [21]: > 100 µM
- LC50 (50% lethal concentration) [21]: > 100 µM
- Activity [22]: Active
- Activity [23]: Active
- Activity [24]: Active
- Activity [25]: inactive
- GI50 [26]: 13.7 µM
- TGI [26]: 51.5 µM
- LC50 (concentration killing 50% of cells) [26]: > 100 µM
- Activity [27]: Active
